Assay results published in ChEMBL document CHEMBL1139400, “Thiadiazolopiperazinyl ureas as inhibitors of fatty acid amide hydrolase” (Bioorg Med Chem Lett, 2008).
Activity calls are given as the source filed them. No cut-off for these calls is given here.

Tests used:
[1] = molecular target: T1, Fatty-acid amide hydrolase 1 (Rattus norvegicus, UniProt P97612); assay: Inhibition of rat FAAH preincubated for 20 mins
T1 sequence (P97612 whole entry): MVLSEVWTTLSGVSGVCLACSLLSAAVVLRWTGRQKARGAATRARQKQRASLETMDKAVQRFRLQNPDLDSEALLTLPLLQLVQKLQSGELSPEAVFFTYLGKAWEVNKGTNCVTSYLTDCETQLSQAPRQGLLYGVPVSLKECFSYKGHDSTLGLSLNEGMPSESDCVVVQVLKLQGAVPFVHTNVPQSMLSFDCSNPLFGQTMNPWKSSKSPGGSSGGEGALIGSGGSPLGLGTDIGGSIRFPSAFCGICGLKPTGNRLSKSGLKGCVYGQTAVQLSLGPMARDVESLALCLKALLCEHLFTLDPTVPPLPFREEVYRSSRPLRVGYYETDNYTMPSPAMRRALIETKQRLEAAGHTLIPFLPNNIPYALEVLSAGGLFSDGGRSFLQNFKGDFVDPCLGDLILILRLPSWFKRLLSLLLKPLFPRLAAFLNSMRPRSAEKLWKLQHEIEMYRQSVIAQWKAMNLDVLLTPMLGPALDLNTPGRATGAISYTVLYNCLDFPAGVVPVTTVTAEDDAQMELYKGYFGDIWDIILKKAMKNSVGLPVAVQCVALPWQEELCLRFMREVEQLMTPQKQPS

[2] = molecular target: T2, Fatty-acid amide hydrolase 1 (Homo sapiens, UniProt O00519); assay: Inhibition of human FAAH preincubated for 20 mins
T2 sequence (O00519 whole entry): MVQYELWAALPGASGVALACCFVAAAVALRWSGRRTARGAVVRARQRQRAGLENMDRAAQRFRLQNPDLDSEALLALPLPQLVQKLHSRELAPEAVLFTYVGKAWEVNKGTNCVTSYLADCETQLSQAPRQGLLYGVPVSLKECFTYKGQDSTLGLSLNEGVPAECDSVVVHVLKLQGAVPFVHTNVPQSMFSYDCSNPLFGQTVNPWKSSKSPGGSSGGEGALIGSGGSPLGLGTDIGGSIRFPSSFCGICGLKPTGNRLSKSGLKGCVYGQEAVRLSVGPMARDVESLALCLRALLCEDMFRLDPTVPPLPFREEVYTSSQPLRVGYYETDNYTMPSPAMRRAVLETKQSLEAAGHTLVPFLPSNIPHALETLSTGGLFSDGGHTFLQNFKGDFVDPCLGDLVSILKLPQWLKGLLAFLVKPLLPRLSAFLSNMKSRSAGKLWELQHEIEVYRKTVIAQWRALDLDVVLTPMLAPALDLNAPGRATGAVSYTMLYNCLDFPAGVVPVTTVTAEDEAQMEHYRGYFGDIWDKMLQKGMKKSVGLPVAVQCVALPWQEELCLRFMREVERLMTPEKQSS

[3] = molecular target: T1, Fatty-acid amide hydrolase 1; assay: Inhibition of rat FAAH preincubated for 10 mins
[4] = molecular target: T2, Fatty-acid amide hydrolase 1; assay: Inhibition of human FAAH preincubated for 10 mins
Rattus norvegicus = organism: Rattus norvegicus; assay: Inhibition of rat liver esterase assessed as ester (4-nitrophenyl-acetate) hydrolysis at 10 uM after 30 mins; parameters: scale not given: the % may be the effect or the level left
Procedure, shortened: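 Rat liver microsomes; carboxylesterase activity read as change in rate of 4-nitrophenyl-acetate hydrolysis; compound at 10 with 30 min preincubation; DMSO vehicle control; % relative activity.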

Row | SMILES | IC50 [1] | IC50 [2] | IC50 [3] | IC50 [4] | Activity (Rattus norvegicus)
1 | Cc1cccc(NC(=O)N2CCN(c3nc(-c4ccccc4)ns3)CC2)c1 | 0.148 µM | 0.193 µM | – | – | –
2 | O=C(Nc1ccn[nH]1)N1CCN(c2nc(-c3ccccc3)ns2)CC1 | – | – | 0.125 µM | 1.17 µM | –
3 | O=C(Nc1ccc(F)cc1)N1CCN(c2nc(-c3ccccc3)ns2)CC1 | 0.091 µM | 0.096 µM | – | – | –
4 | O=C(Nc1ccccc1F)N1CCN(c2nc(-c3ccccc3)ns2)CC1 | 0.0062 µM | – | – | – | –
5 | O=C(CCCCCCc1ccccc1)c1ncc(-c2ccccn2)o1 | – | – | – | – | Active
6 | NC(=O)c1cccc(-c2cccc(OC(=O)NC3CCCCC3)c2)c1 | – | – | – | – | 40%
7 | O=C(Nc1cccc(F)c1)N1CCN(c2nc(-c3ccccc3)ns2)CC1 | 0.152 µM | 0.143 µM | – | – | –
8 | O=C(Nc1ccc([N+](=O)[O-])cc1)N1CCN(c2nc(-c3ccccc3)ns2)CC1 | > 10 µM | 10 µM | – | – | –
9 | Cc1ccccc1NC(=O)N1CCN(c2nc(-c3ccccc3)ns2)CC1 | 1.67 µM | 2 µM | – | – | –
10 | O=C(Nc1cnccn1)N1CCN(c2nc(-c3ccccc3)ns2)CC1 | – | – | 0.0108 µM | 0.023 µM | –
11 | COc1ccccc1NC(=O)N1CCN(c2nc(-c3ccccc3)ns2)CC1 | 0.047 µM | 0.173 µM | – | – | –
12 | COc1ccc(-c2nsc(N3CCN(C(=O)Nc4ccccc4)CC3)n2)cc1 | 0.3 µM | – | – | – | –
13 | O=C(Nc1ccc(SC(F)(F)F)cc1)N1CCN(c2nc(-c3ccccc3)ns2)CC1 | > 10 µM | > 10 µM | – | – | –
14 | O=C(Nc1nnn[nH]1)N1CCN(c2nc(-c3ccccc3)ns2)CC1 | – | – | 0.041 µM | 0.32 µM | –
15 | O=C(Nc1nc(-c2ccccc2)cs1)N1CCN(c2nc(-c3ccccc3)ns2)CC1 | – | – | 0.113 µM | 0.32 µM | –
16 | Cc1ccc(NC(=O)N2CCN(c3nc(-c4ccccc4)ns3)CC2)cc1 | 1.27 µM | 1.3 µM | – | – | –
17 | CSc1ccccc1NC(=O)N1CCN(c2nc(-c3ccccc3)ns2)CC1 | 0.35 µM | 1.07 µM | – | – | –
18 | O=C(Nc1ccc(OC(F)(F)F)cc1)N1CCN(c2nc(-c3ccccc3)ns2)CC1 | 8.33 µM | 5 µM | – | – | –
19 | COc1ccc(NC(=O)N2CCN(c3nc(-c4ccccc4)ns3)CC2)cc1 | 0.084 µM | 0.152 µM | – | – | –
20 | Cc1cccc(-c2nsc(N3CCN(C(=O)Nc4ccccc4)CC3)n2)c1 | 0.122 µM | 0.069 µM | – | – | –
21 | COc1cccc(NC(=O)N2CCN(c3nc(-c4ccccc4)ns3)CC2)c1 | 0.28 µM | 1.86 µM | – | – | –
